Source: ChEMBL document CHEMBL4715707, “Allosteric Indole Amide Inhibitors of p97: Identification of a Novel Probe of the Ubiquitin Pathway” (ACS Med Chem Lett, 2016)
Values after ≈ are worked out from the molar mass of the structure shown. Blank lines part the entries; values can stand above or below the compound they belong to. Active and inactive are the calls of the source. No cut-off for these calls is given here.

How the values were obtained:
[1] = target: T1, Transitional endoplasmic reticulum ATPase (Homo sapiens, UniProt P55072); assay: Inhibition of recombinant human full length Avi-tagged p97 (1 to 806 residues) expressed in Escherichia coli Rosetta 2(DE3) using 20 uM ATP as substrate incubated for 90 mins by ADP-glo assay
Method in brief: (§1)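 ADP-Glo luminescent detection of ADP formed by wild-type p97 ATPase. Enzyme was 20 nM WT p97 (indole amide series) or 10 nM (pyridine indole amide series), with ATP at 20 or 100 μM. n is the number of independent replicates, each run in duplicate or triplicate.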
Target sequence in this assay (P55072 whole entry, the tested form may be a part): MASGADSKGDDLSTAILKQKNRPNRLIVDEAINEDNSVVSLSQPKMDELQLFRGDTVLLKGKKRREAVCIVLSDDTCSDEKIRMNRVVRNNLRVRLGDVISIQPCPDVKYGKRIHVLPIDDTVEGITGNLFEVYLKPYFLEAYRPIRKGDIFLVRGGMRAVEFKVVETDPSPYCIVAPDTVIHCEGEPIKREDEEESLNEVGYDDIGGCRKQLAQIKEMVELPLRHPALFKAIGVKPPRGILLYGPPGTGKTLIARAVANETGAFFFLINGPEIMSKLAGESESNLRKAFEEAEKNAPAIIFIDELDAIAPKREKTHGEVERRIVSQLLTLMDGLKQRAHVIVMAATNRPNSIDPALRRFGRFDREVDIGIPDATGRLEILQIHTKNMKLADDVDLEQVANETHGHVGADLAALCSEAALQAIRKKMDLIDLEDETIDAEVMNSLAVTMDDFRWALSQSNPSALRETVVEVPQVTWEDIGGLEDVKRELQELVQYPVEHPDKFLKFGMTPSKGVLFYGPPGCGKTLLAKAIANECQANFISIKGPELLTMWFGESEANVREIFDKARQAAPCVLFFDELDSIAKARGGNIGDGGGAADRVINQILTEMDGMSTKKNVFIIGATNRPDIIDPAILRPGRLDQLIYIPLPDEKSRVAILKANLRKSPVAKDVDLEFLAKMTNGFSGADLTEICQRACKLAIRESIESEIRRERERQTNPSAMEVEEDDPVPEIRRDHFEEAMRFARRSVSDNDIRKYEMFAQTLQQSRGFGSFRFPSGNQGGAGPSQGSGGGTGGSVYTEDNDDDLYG

[2] = target: T1, Transitional endoplasmic reticulum ATPase; assay: Inhibition of recombinant human full length Avi-tagged p97 (1 to 806 residues) expressed in Escherichia coli Rosetta 2(DE3) using 100 uM ATP as substrate incubated for 90 mins by ADP-glo assay; method in brief: as §1
Target sequence in this assay (P55072 whole entry, the tested form may be a part): as above

[3] = target: T1, Transitional endoplasmic reticulum ATPase; assay: Inhibition of recombinant human full length Avi-tagged p97 (1 to 806 residues) expressed in Escherichia coli Rosetta 2(DE3) using 5 uM ATP as substrate incubated for 90 mins by ADP-glo assay
Method in brief: (§2)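 ATP-dependence of inhibition assessed by determining IC50 at three ATP levels (5, 20 and 100 μM) in the ADP-Glo p97 ATPase assay. Inhibition mode was assigned from the shift in IC50 with increasing ATP.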
Target sequence in this assay (P55072 whole entry, the tested form may be a part): as above

[4] = target: T1, Transitional endoplasmic reticulum ATPase; assay: Binding affinity to recombinant human full length Avi-tagged p97 (1 to 806 residues) expressed in Escherichia coli Rosetta 2(DE3) assessed as binding constant by SPR analysis
Target sequence in this assay (P55072 2-806 limits assumed): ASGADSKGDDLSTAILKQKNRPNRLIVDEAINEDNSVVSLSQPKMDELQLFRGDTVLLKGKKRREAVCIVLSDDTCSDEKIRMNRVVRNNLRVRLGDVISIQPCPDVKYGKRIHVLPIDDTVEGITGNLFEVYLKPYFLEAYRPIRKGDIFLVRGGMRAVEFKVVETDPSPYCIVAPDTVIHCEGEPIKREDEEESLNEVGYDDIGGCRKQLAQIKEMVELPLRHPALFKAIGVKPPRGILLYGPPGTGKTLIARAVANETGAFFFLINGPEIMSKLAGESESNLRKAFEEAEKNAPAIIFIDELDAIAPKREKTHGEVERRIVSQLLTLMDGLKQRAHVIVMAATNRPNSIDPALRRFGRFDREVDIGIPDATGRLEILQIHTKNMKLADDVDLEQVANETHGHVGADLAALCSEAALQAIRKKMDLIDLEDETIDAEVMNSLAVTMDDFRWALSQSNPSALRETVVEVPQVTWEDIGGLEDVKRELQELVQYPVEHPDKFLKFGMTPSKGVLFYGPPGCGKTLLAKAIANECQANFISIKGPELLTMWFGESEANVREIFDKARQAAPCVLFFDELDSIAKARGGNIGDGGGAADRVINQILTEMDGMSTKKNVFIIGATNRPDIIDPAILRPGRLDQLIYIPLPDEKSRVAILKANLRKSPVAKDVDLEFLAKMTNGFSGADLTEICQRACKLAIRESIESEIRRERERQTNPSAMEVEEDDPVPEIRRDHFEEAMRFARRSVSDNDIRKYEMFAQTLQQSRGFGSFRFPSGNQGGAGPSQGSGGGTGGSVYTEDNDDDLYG

[5] = Aqueous solubility of compound at pH 7; assay type: physicochemical; conditions: buffer
Method in brief: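 Aqueous solubility determined in PBS at pH 7.4.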

[6] = target: T1, Transitional endoplasmic reticulum ATPase; assay: Binding affinity to recombinant human full length C-terminal Avi-tagged p97 D2 domain (461 to 806 residues) expressed in Escherichia coli Rosetta 2(DE3) assessed as binding constant by SPR analysis
Target sequence in this assay (P55072 2-806 limits assumed): as above

[7] = target: T1, Transitional endoplasmic reticulum ATPase; assay: Binding affinity to recombinant human full length N-terminal Avi-tagged p97 ND1 domain (1 to 458 residues) expressed in Escherichia coli Rosetta 2(DE3) assessed as binding constant by SPR analysis
Target sequence in this assay (P55072 2-806 limits assumed): as above

[8] = Apparent permeability across apical to basolateral side in MDCK cells; assay type: ADME, cell-based, Canis lupus familiaris; conditions: dog
Method in brief: (§3)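 Bidirectional permeability measured across MDCK cell monolayers, reported as apparent permeability (Papp) in cm/s for each direction.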

[9] = Metabolic stability in mouse microsomes assessed as half life; assay type: ADME, Microsome
[10] = target: T1, Transitional endoplasmic reticulum ATPase; assay: Uncompetitive inhibition of recombinant human full length Avi-tagged p97 (1 to 806 residues) expressed in Escherichia coli Rosetta 2(DE3) using 20 uM ATP as substrate incubated for 90 mins by ADP-glo assay based Michaelis-Menten plot analysis; method in brief: as §2
Target sequence in this assay (P55072 whole entry, the tested form may be a part): as the sequence (P55072 whole entry, the tested form may be a part) above

[11] = Metabolic stability in human microsomes assessed as half life; assay type: ADME, Microsome
[12] = Apparent permeability across basolateral to apical side in MDCK cells; assay type: ADME, cell-based, Canis lupus familiaris; conditions: dog; method in brief: as §3
[13] = target: T1, Transitional endoplasmic reticulum ATPase; assay: Competitive inhibition of recombinant human full length Avi-tagged p97 (1 to 806 residues) expressed in Escherichia coli Rosetta 2(DE3) using 20 uM ATP as substrate incubated for 90 mins by ADP-glo assay based Michaelis-Menten plot analysis
Target sequence in this assay (P55072 whole entry, the tested form may be a part): as above

SMILES: Cc1cc2cc(NC(=O)c3nccnc3N)ccc2n1C
- IC50 [2]: > 50 µM

SMILES: Cc1cc2cc(NC(=O)c3ncccc3N)ccc2[nH]1
- IC50 [1]: > 50 µM

SMILES: Cc1cc2cc(NC(=O)c3cccnc3N)ccc2[nH]1
- Papp A→B [8]: 71 ×10⁻⁶ cm/s
- half-life [9]: 5 min
- Ki [10]: 0.74 µM
- IC50 [2]: 0.5 µM
- half-life [11]: > 60 min
- Papp B→A [12]: 46 ×10⁻⁶ cm/s
- solubility [5]: 330 µM (≈ 87.9 µg/mL)
- Ki [13]: 3.5 µM
- IC50 [1]: 2.6 µM

SMILES: Cc1cc2cc(NC(=O)c3cnccn3)ccc2[nH]1
- IC50 [1]: > 50 µM

The next lines start with the values.

- IC50 [1]: > 50 µM
SMILES: Nc1nccnc1C(=O)Nc1ccc2[nH]ccc2c1

- IC50 [3]: 26 µM
- IC50 [2]: 3.5 µM
- Kdiss [4]: 9.1 µM
- solubility [5]: 56 µM (≈ 15 µg/mL)
- Activity [6]: Active
- IC50 [1]: 11.5 µM
- Activity [7]: inactive
SMILES: Cc1cc2cc(NC(=O)c3nccnc3N)ccc2[nH]1

- IC50 [2]: 13 µM
SMILES: CCc1cc2cc(NC(=O)c3nccnc3N)ccc2[nH]1

- IC50 [1]: > 50 µM
SMILES: Cc1[nH]c2ccc(NC(=O)c3nccnc3N)cc2c1C
